Source: ChEMBL document CHEMBL5724801, “EUbOPEN Chemogenomics Library - Multiplex” (2024)
Where “and” joins values, the source holds several entries; their conditions need not be identical. Identical values can stand only once.

Test system: HEK-293T
Assay: Multiplex assay against HEK293T
Type: toxicity, cell-based
Conditions: human
In short: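 Live cells were stained at seeding with Hoechst33342, BioTracker Green Microtubule Cytoskeleton Dye, MitoTracker Red and Annexin V Alexa Fluor 680, then imaged on a CQ1 microscope at 37°C and 5% CO2 after compound addition. CellPathfinder machine-learning gating split cells into Hoechst high-intensity objects or normal cells. Normal cells were split into healthy, pyknosed or fragmented nuclei, and pyknosed cells into mitotic or apoptotic. Tubulin, mitochondrial-mass and membrane-permeability phenotypes are per cents of healthy-nucleus cells.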

[1] = 12 h, 1 µM, compound concentration 1 uM
[2] = 12 h, 10 µM, compound concentration 10 uM
[3] = 24 h, 1 µM, compound concentration 1 uM
[4] = 24 h, 10 µM, compound concentration 10 uM
[5] = 48 h, 1 µM, compound concentration 1 uM
[6] = 48 h, 10 µM, compound concentration 10 uM

CC(C)c1noc(N2CCC(COc3ccc(-c4ccc(S(C)(=O)=O)cc4)nc3)CC2)n1 [GSK-1292263]
Population Apoptotic (%) [1]: 37% and 25%
Population Fragmented Nuclei (%) [1]: 8% and 6%
Population Healthy Nuclei (%) [1]: 78% and 86%
Population Hoechst High Intensity Objects (%) [1]: 5% and 6%
Population Membrane Permeable-Phenotype (%) [1]: 0%
Population Mitochondria Different-Phenotype (%) [1]: 42% and 53%
Population Mitotic Cells (%) [1]: 62% and 74%
Population Normal (%) [1]: 94% and 93%
Population Pyknosed Nuclei (%) [1]: 12% and 7%
Population Tubulin-Different-Phenotype (%) [1]: 32% and 13%
Total Cell Count [1]: 440 and 522
Population Apoptotic (%) [2]: 50% and 43%
Population Fragmented Nuclei (%) [2]: 6% and 7%
Population Healthy Nuclei (%) [2]: 71% and 78%
Population Hoechst High Intensity Objects (%) [2]: 13% and 16%
Population Membrane Permeable-Phenotype (%) [2]: 0%
Population Mitochondria Different-Phenotype (%) [2]: 69% and 77%
Population Mitotic Cells (%) [2]: 50% and 56%
Population Normal (%) [2]: 86% and 83%
Population Pyknosed Nuclei (%) [2]: 22% and 13%
Population Tubulin-Different-Phenotype (%) [2]: 55% and 40%
Total Cell Count [2]: 311 and 279
Population Apoptotic (%) [3]: 23% and 25%
Population Fragmented Nuclei (%) [3]: 8% and 7%
Population Healthy Nuclei (%) [3]: 78% and 82%
Population Hoechst High Intensity Objects (%) [3]: 5% and 3%
Population Membrane Permeable-Phenotype (%) [3]: 0%
Population Mitochondria Different-Phenotype (%) [3]: 27% and 29%
Population Mitotic Cells (%) [3]: 76% and 74%
Population Normal (%) [3]: 94% and 96%
Population Pyknosed Nuclei (%) [3]: 12% and 9%
Population Tubulin-Different-Phenotype (%) [3]: 25% and 9%
Total Cell Count [3]: 545 and 608
Population Apoptotic (%) [4]: 64% and 46%
Population Fragmented Nuclei (%) [4]: 8% and 11%
Population Healthy Nuclei (%) [4]: 79% and 74%
Population Hoechst High Intensity Objects (%) [4]: 8% and 10%
Population Membrane Permeable-Phenotype (%) [4]: 0%
Population Mitochondria Different-Phenotype (%) [4]: 58% and 59%
Population Mitotic Cells (%) [4]: 35% and 53%
Population Normal (%) [4]: 91% and 89%
Population Pyknosed Nuclei (%) [4]: 12% and 13%
Population Tubulin-Different-Phenotype (%) [4]: 49% and 28%
Total Cell Count [4]: 384 and 354
Population Apoptotic (%) [5]: 22% and 23%
Population Fragmented Nuclei (%) [5]: 10%
Population Healthy Nuclei (%) [5]: 81% and 83%
Population Hoechst High Intensity Objects (%) [5]: 3% and 1%
Population Membrane Permeable-Phenotype (%) [5]: 1%
Population Mitochondria Different-Phenotype (%) [5]: 23% and 14%
Population Mitotic Cells (%) [5]: 77% and 76%
Population Normal (%) [5]: 96% and 98%
Population Pyknosed Nuclei (%) [5]: 8% and 5%
Population Tubulin-Different-Phenotype (%) [5]: 14% and 10%
Total Cell Count [5]: 865 and 882
Population Apoptotic (%) [6]: 32% and 30%
Population Fragmented Nuclei (%) [6]: 10% and 13%
Population Healthy Nuclei (%) [6]: 79% and 78%
Population Hoechst High Intensity Objects (%) [6]: 10% and 5%
Population Membrane Permeable-Phenotype (%) [6]: 0%
Population Mitochondria Different-Phenotype (%) [6]: 50% and 37%
Population Mitotic Cells (%) [6]: 67% and 69%
Population Normal (%) [6]: 89% and 94%
Population Pyknosed Nuclei (%) [6]: 9% and 8%
Population Tubulin-Different-Phenotype (%) [6]: 28% and 18%
Total Cell Count [6]: 506 and 595
